High-throughput results: PubChem, Johns Hopkins Ion Channel Center
TRPC4 potent – allosteric potentiators of mouse TRPC4 channel; Q9QUQ5; HEK293 TRPC4beta/mu-opioid, DAMGO EC20, Fluo-4 Ca2+ flux; hits give high values; B-score at 10 µM; actives 0.42% (n = 310,000); AID 2227;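 active means B-score of calcium response area above 5 SD of library B-scores, with initial fluorescence ratio within 5 SD of library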
TRPC6 inh – mouse TRPC6 channel inhibition. AID 2553. HEK293-TRPC6, membrane potential dye, ACh-evoked depolarization; hits give low values. actives 1.1% (n = 310,000). B-score at 10 µM;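 active means B-score under library mean minus 3 SD, initial fluorescence not abnormally high, positive integrated signal ratio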;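 further: B-score derived from integrated fluorescence ratio over the kinetic read; more negative B-score means stronger inhibition of depolarization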
TRPC6 activator – activators of mouse TRPC6 channel. Q61143. HEK293-TRPC6 membrane potential dye fluorescence; hits give high values. B-score at 10 µM. actives 0.13% (n = 310,000). AID 2550;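 active means B-score of the integrated fluorescence ratio above library mean plus 3 SD, and starting fluorescence ratio within library mean plus 5 SD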;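 further: higher score means more depolarization so channel activation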
TRPC4 act – activators of mouse TRPC4 channel; Q9QUQ5; HEK293 TRPC4beta/mu-opioid, Fluo4 calcium fluorescence; hits give high values; actives 0.49% (n = 310,000); B-score at 10 µM; AID 2237;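 active means B-score above 5 SD of library B-scores, and initial fluorescence ratio not above library mean plus 5 SD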;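 further: positive B-score marks a calcium rise read as TRPC4 activation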
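Assay system: HEK293 cells stably co-expressing mouse TRPC4beta and mu-opioid receptor / Timing: Fluo4 dye loading 45 min at room temperature, 110 s recording / Signal: Fluo4 calcium-sensitive dye fluorescence, kinetic, 1 Hz baseline / Read-out: integrated baseline-normalised fluorescence ratio, converted to per-well B score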
TRPC4 block – inhibitors of mouse TRPC4 channel. AID 2247. Q9QUQ5. B-score at 10 µM. HEK293 TRPC4beta/mu-opioid, DAMGO-evoked Fluo4 calcium flux; hits give low values. actives 0.39% (n = 300,000);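 active means B-score over 3 SD under the library average, no early fluorescence shift, positive overall ratio signal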
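Assay system – HEK293 line stably carrying TRPC4beta and mu-opioid receptor · Doses – single dose · Detection – Fluo4 calcium-dye fluorescence, kinetic read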
TRPC4 sel inh 2 – second check of whether TRPC6 inhibitors also affect mouse TRPC4 | shares compounds with TRPC6 inh | HEK293 TRPC4/MOR, membrane potential dye fluorescence; channel activated by saturating DAMGO dose | inhibition, % at 10 µM | actives 42% (n = 920) | AID 2776;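 active means compounds whose fluorescence signal differed from control wells by over 3 SD, either direction, in both duplicate plates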
TRPC4 spec – selectivity of TRPC6 inhibitors: effect on mouse TRPC4 | shares compounds with TRPC6 inh | HEK293 TRPC4/mu-opioid, membrane potential fluorescence | activity change, negative = inhibition, % at 10 µM | actives 61% (n = 920) | AID 2777;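 active means rise or fall in signal beyond 3 SD of buffer-only wells in both replicate plates, either sign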;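 further: integrated kinetic ratio of fluorescence range over baseline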
HEK293 MPD ctr 2-1 – second check of TRPC6 inhibitor effects in parental HEK293 cells; shares compounds with TRPC6 inh; parental HEK293 membrane potential dye fluorescence; maximal acetylcholine challenge after compound addition; signal change vs control, % at 10 µM; actives 31% (n = 920);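 active means membrane potential signal moving either way by over 3 SD of the maximum-effect control, in both duplicate plates, meaning non-specific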
HEK293 MPD ctr-1 – counter-screen for TRPC6 inhibitors: effect in parental HEK293 cells. actives 60% (n = 920). parental HEK293 membrane potential dye fluorescence. membrane potential signal change, % at 10 µM. shares compounds with TRPC6 inh;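 active means membrane potential signal shifting up or down by more than 3 SD of buffer-only wells, on both duplicate plates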
HEK293 MPD ctr-2 – checks TRPC6 modulator effects in parental HEK293 cells | membrane potential dye fluorescence | membrane potential signal change, % at 10 µM | actives 51% (n = 2,400) | shares compounds with TRPC6 inh;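 active means membrane potential signal moves up or down beyond 5 SD from buffer-only wells, on both duplicate plates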
HEK293 MPD ctr 2-2 – second counter-screen for TRPC6 modulators: effect in parental HEK293 cells; shares compounds with TRPC6 inh; membrane potential dye fluorescence; after compound, maximal acetylcholine stimulation; inhibition, % at 10 µM; actives 14% (n = 2,400); AID 488926;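 active means membrane potential signal drops by more than 5 SD from the mean control signal, in both duplicate plates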
TRPC4/MOR mod – tests whether TRPC6 modulators also affect mouse TRPC4. shares compounds with TRPC6 inh. HEK293 TRPC4/mu-opioid, membrane potential fluorescence. percent change from control (negative = decrease, positive = increase), % at 10 µM. actives 69% (n = 2,400);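 active means membrane potential signal moved up or down beyond 5 SD of buffer control wells, in both duplicate plates, actives on both sides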
TRPC4/MOR inh 2 – second check of whether TRPC6 modulators also affect mouse TRPC4 | shares compounds with TRPC6 inh | HEK293 TRPC4/mu-opioid, membrane potential dye fluorescence; stimulated with maximal-effect DAMGO | inhibition, % at 10 µM | actives 55% (n = 2,400);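 active means drop in membrane potential signal beyond 5 SD of the control wells in both duplicate plates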;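 further: TRPC4 counter screen for TRPC6 hits run under conditions tuned for TRPC6 not TRPC4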
TRPC6 block conf – confirmation of mouse TRPC6 inhibitors; shares compounds with TRPC6 inh; inhibition, % at 10 µM; actives 43% (n = 3,300); AID 488960; HEK293-TRPC6, membrane potential dye, ACh-evoked depolarization;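 active means fluorescence ratio falls more than 5 SD below the full-stimulation control mean, in both duplicate runs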;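 further: integrated fluorescence ratio of peak minus minimum over baseline after agonist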
TRPC6 act conf – mouse TRPC6 activator confirmation | shares compounds with TRPC6 inh | HEK293-TRPC6 membrane potential dye fluorescence, FDSS | activation, % at 10 µM | actives 11% (n = 2,800) | AID 488961;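 active means ratio signal rise beyond 5 SD above unstimulated control wells' mean, seen in both duplicate runs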
Numbers stand for hits; . = inactive; / = no result given. In the library only some 2.3% were active in any assay of this set; here they are far more common.

SMILES	TRPC4 potent	TRPC6 inh	TRPC6 activator	TRPC4 act	TRPC4 block	HEK293 MPD ctr-2	HEK293 MPD ctr 2-2	TRPC4/MOR mod	TRPC4/MOR inh 2	TRPC6 block conf	TRPC6 act conf	others
COCc1cc(C)nc(SCC[N+](C)(C)CC(=O)Nc2cccc(C)c2)c1C#N	.	-7	.	.	.	/	/	/	/	.	.	TRPC4 sel inh 2=.;TRPC4 spec=-13%;HEK293 MPD ctr 2-1=.;HEK293 MPD ctr-1=-170%
CCN(CC)CCNC(=O)c1[nH]c2ccc(OCc3ccccc3)cc2c1C	.	-7.5	.	.	.	.	.	.	38%	55%	/
COc1cccc2c1O/C(=N\O)C(C(=O)Nc1ccc(C)cc1)C2 (centres undefined)	.	.	.	.	.	/	/	/	/	/	/
COc1ccc(CNCc2cccc(C)c2)cc1	.	.	.	.	.	/	/	/	/	/	/
N=C1SCC(=O)N1c1ccc(Cl)cc1	.	.	.	.	.	/	/	/	/	/	/
N#Cc1c(N2CCCC(O)C2)nc(N)c2c(N)nc3c(c12)CC(=O)N3C12CC3CC(CC(C3)C1)C2 (centres undefined)	.	-6.1	.	.	.	.	.	.	.	.	.
COc1cccc(CNC(=O)CCNC(=O)C2CCN(S(=O)(=O)c3ccccc3)CC2)c1	.	.	.	.	.	/	/	/	/	/	/
COC(=O)c1ccccc1NC(=O)c1cc[n+]([O-])cc1	.	.	.	.	.	/	/	/	/	/	/
Cc1ccccc1Nc1nc(N)c2ccccc2n1	.	-6.75	.	.	.	/	/	/	/	70.1%	.	TRPC4 sel inh 2=31.5%;TRPC4 spec=-25.8%;HEK293 MPD ctr 2-1=35.5%;HEK293 MPD ctr-1=-330.5%
O=C(c1c(O)c2ccccc2oc1=O)C1CCCCC1	.	.	.	.	.	/	/	/	/	/	/
Cc1cc(C)nc(/N=C(\N)Nc2ccc(CC(=O)OC(C)C)cc2)n1	.	.	.	.	.	/	/	/	/	/	/
Cc1nc2nc(-c3ccc(Cl)cc3)nn2c(C)c1Cl	.	.	.	.	.	/	/	/	/	/	/
CCOC(=O)c1ccc(NC(=O)CC2COc3ccccc3O2)cc1 (centres undefined)	.	-7.4	.	.	.	/	/	/	/	.	.	TRPC4 sel inh 2=.;TRPC4 spec=.;HEK293 MPD ctr 2-1=.;HEK293 MPD ctr-1=.
Cc1ccc(S(=O)(=O)Nc2c(C)nc3nc(C)[nH]n3c2=O)c(C)c1	.	.	.	.	.	/	/	/	/	/	/
COc1ccc(-c2nc3cnccn3c2Nc2ccc(C)cc2)cc1	.	-6.18	.	.	.	-70.5%	.	-15.5%	83.5%	61.0%	.
CCCN(CC1CC1)C(=O)CCc1nnc(CCc2c[nH]c3ccccc23)o1	.	-6.8	.	.	.	/	/	/	/	.	.	TRPC4 sel inh 2=.;TRPC4 spec=2.7%;HEK293 MPD ctr 2-1=.;HEK293 MPD ctr-1=0.9%
CC(C)Oc1ccc(C(=O)Nc2ccc(S(=O)(=O)N3CCN(C)CC3)cc2)cc1	.	.	.	.	.	/	/	/	/	/	/
O=C(Cc1c(Cl)cccc1Cl)N/N=C/c1cccnc1	.	.	.	.	.	/	/	/	/	/	/
CCOC(=O)N1CCN(C(=O)c2cc3cc(Cl)ccc3[nH]2)CC1	.	-6.1	.	.	.	.	.	.	.	.	.
CC(OC(=O)c1nsc(Cl)c1Cl)C(=O)NCCc1ccccc1 (centres undefined)	.	.	.	.	.	/	/	/	/	/	/
CN(C)c1nc(Nc2ccccc2)nc(N(C)C)n1	.	.	.	.	.	/	/	/	/	/	/
O=C(OCc1nnc(-c2ccccc2)o1)c1ccc2c(c1)OCCO2	.	-5.8	.	.	.	.	.	12%	.	.	/
CN(CCC(=O)c1ccccc1)CCC(=O)c1ccccc1	.	-5.34	.	.	.	.	.	10.0%	.	.	/
C(=N\Nc1nc2ccccc2[nH]1)/c1c[nH]c2ccccc12	.	-9.66	.	.	.	-105.0%	.	-26.0%	74.0%	55.5%	.
Cc1ccc(Sc2ncccc2C(=O)N(C)Cc2cccs2)c(C)c1	.	.	.	.	.	/	/	/	/	/	/
SMILES	TRPC4 potent	TRPC6 inh	TRPC6 activator	TRPC4 act	TRPC4 block	HEK293 MPD ctr-2	HEK293 MPD ctr 2-2	TRPC4/MOR mod	TRPC4/MOR inh 2	TRPC6 block conf	TRPC6 act conf	others
CC(=O)Nc1ccc(CN2CCc3c([nH]c4ccccc34)C2c2ccccn2)cc1 (centres undefined)	.	-7.3	.	54	.	.	.	66%	70%	.	.
CC(C)(CO)NCc1ccccc1OCC(=O)Nc1ccccc1	.	.	.	.	.	/	/	/	/	/	/
Nc1ccccc1SCC(=O)Nc1ccc2c(c1)OCCO2	.	.	.	.	.	/	/	/	/	/	/
CN(CC(=O)Nc1cccc(F)c1)C(=O)c1ccc(N2CCOCC2)c([N+](=O)[O-])c1	.	-7	.	.	.	.	.	92%	76%	.	.
COc1ccc2nc(NCc3ccccc3)[nH]c2c1	.	-5.25	.	.	-7	.	.	.	90.5%	.	.
CN(C)c1ccc(N=Nc2cccc(F)c2)cc1	.	.	.	.	.	/	/	/	/	/	/
COc1ccccc1/C=C1\SC(=S)N(NS(=O)(=O)c2ccccc2)C1=O	.	.	.	.	.	/	/	/	/	/	/
Cc1[nH]c2ccc(C(=O)N3CCN(c4ccccn4)CC3)cc2c1C	.	.	.	.	.	/	/	/	/	/	/
CCCC(=O)N1CCCC(c2nc(-c3cccc(OC)c3)no2)C1 (centres undefined)	.	.	.	.	.	/	/	/	/	/	/
CC1(C)SC2c3ccccc3C(=O)N2[C@@H]1C(=O)NCCCN1CCOCC1 (some centres undefined)	.	-5.1	.	.	.	.	.	11%	.	.	/
CN(C)C(=O)c1c2c(nc3ccccc13)-c1ccccc1CC2	.	-5.7	.	.	.	.	.	.	.	.	.
CC(NC(=O)Nc1nnc(C(F)(F)F)s1)(C(F)(F)F)C(F)(F)F	.	-7.3	.	.	.	/	/	/	/	87.0%	/	TRPC4 sel inh 2=57.0%;TRPC4 spec=50.7%;HEK293 MPD ctr 2-1=.;HEK293 MPD ctr-1=30.4%
Cc1c(OC(C)C(=O)N2C[C@H]3C[C@@H](C2)c2cccc(=O)n2C3)ccc2c3c(c(=O)oc12)CCC3 (some centres undefined)	.	-4.98	.	.	.	95.5%	.	12.0%	.	.	/
